In ChEMBL document CHEMBL1143636, “A series of bisaryl imidazolidin-2-ones has shown to be selective and orally active 5-HT2C receptor antagonists” (Bioorg Med Chem Lett, 2005):
Calls of active or inactive are those of the source. The rule behind the calls is not given here.

Tests used:
[1] = biological target: 5-hydroxytryptamine receptor 2B (Homo sapiens, UniProt P41595); test: Binding affinity for human 5-hydroxytryptamine 2B receptor expressed in HEK 293 cells using [3H]5-HT; type: cell-based, HEK293
[2] = biological target: 5-hydroxytryptamine receptor 2A (Homo sapiens, UniProt P28223); test: Binding affinity for human 5-hydroxytryptamine 2A receptor expressed in HEK 293 cells using [3H]ketanserin; type: cell-based, HEK293
[3] = biological target: T1, 5-hydroxytryptamine receptor 2C (Homo sapiens, UniProt P28335); test: Binding affinity for human 5-hydroxytryptamine 2C receptor expressed in HEK 293 cells using [3H]mesulergine; type: cell-based, HEK293
T1 sequence (P28335 whole entry): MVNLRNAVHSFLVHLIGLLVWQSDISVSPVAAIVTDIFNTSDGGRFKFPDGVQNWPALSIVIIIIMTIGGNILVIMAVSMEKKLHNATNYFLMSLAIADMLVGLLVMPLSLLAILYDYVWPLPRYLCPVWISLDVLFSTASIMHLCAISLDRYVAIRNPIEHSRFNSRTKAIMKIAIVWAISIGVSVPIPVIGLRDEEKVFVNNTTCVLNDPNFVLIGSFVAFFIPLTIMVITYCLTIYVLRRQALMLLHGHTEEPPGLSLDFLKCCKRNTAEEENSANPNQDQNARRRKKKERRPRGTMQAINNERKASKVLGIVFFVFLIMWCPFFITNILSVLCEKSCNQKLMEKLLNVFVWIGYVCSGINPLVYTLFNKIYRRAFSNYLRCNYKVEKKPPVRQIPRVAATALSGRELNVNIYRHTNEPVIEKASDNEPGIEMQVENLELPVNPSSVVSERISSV

[4] = In vivo clearance in rat was determined; type: ADME, organism-based
Rattus norvegicus [5] = test: Percentage reversal at 10 mg/kg po of mCPP (7 mg/kg i.p.) induced hypolocomotion; type: functional
In short: (§1)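 Rats were given the test compound orally at 10 mg/kg. mCPP, a 5-HT2C agonist, was given at 7 mg/kg ip 20 min before testing to induce hypolocomotion. The read-out was the percentage reversal of mCPP-induced hypolocomotion.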

Rattus norvegicus [6] = test: Dose of compound required to reverse mCPP (7 mg/kg i.p.) induced hypolocomotion by 50%; type: functional
In short: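 In rats, hypolocomotion was induced with the 5-HT2C agonist mCPP at 7 mg/kg ip, given 30 min pretest. The value is the compound dose that reversed the mCPP-induced hypolocomotion by 50%.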

Rattus norvegicus [7] = test: Percentage reversal at 10 mg/kg po of mCPP (7 mg/kg i.p.) induced hypolocomotion; in active; type: functional, organism-based; design: dose 10 mg/kg; in short: as §1
Rattus norvegicus [8] = test: Percentage reversal at 10 mg/kg po of mCPP (7 mg/kg i.p.) induced hypolocomotion; IA = in active; type: functional, organism-based; design: dose 10 mg/kg; in short: as §1

5-hydroxytryptamine receptor 2A, sequence (P28223 whole entry): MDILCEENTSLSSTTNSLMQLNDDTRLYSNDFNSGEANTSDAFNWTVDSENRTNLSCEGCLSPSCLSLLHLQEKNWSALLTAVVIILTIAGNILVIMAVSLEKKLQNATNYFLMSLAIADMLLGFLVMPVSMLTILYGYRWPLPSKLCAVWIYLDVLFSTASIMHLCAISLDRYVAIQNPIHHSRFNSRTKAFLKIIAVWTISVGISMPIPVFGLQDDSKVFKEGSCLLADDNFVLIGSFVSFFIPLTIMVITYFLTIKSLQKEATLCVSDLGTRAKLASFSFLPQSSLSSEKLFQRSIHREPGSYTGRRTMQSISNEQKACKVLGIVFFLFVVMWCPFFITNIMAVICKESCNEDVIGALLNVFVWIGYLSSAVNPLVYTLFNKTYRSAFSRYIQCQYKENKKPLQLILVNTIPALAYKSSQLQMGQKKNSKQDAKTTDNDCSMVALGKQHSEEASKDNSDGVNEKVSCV
5-hydroxytryptamine receptor 2B, sequence (P41595 whole entry): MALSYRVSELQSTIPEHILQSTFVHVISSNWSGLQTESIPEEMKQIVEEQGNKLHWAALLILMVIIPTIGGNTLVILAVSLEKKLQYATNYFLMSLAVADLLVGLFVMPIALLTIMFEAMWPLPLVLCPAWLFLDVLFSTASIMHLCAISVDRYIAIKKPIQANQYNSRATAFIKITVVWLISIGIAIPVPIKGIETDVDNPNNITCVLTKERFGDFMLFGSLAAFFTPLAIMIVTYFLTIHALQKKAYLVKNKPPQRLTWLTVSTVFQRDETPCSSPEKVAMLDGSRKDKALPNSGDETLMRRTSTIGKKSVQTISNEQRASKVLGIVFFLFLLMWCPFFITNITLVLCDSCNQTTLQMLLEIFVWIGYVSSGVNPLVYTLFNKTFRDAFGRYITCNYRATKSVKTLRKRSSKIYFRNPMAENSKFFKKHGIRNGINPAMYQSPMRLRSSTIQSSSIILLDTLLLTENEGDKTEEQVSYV

Ki [1] | Ki [2] | Ki [3] | clearance [4] | SMILES | Reversal (Rattus norvegicus [5]) | ID50 (Rattus norvegicus [6]) | Reversal (Rattus norvegicus [7]) | Reversal (Rattus norvegicus [8])
> 6310 nM | > 10000 nM | 50.1 nM |  | COc1ccc(N2CC(=O)N(c3cccc(F)c3)C2=O)cc1OCCN1CCCCC1 |  |  |  | 
316 nM | > 5010 nM | 3.16 nM |  | COc1ccc(N2CCN(c3ccc(Cl)c(Cl)c3)C2=O)cc1OCCN1CCOCC1 | 7% |  |  | 
158 nM | 1000 nM | 25.1 nM |  | O=C1N(c2ccc(OCCN3CCCCC3)nc2)CCN1c1ccc(Cl)c(Cl)c1 |  |  |  | 
1580 nM | 2510 nM | 3.98 nM |  | COc1ccc(N2CCN(c3cccc(F)c3)C2=O)cc1OCCN(C)C | 40% |  |  | 
501 nM | 2000 nM | 1.58 nM | > 120 mL/min/kg | COc1ccc(N2CCN(c3cccc(F)c3)C2=O)cc1OCCN1CCCCC1 | 7% |  |  | 
126 nM | 398 nM | 0.631 nM |  | COc1cc2c(cc1OCCN1CCCCC1)N(C(=O)/C=C/c1ccccc1Cl)CC2 | 71% |  |  | 
> 5010 nM | > 10000 nM | 1 nM |  | COc1ccc(N2CCN(c3cc(F)cc(F)c3)C2=O)cc1OCCN1CCCCC1 | 40% |  |  | 
1260 nM | 1580 nM | 10 nM |  | COc1ccc(N2CCN(c3cccc(Cl)c3Cl)C2=O)cc1OCCN1CCCCC1 |  |  |  | inactive
126 nM | 3160 nM | 7.94 nM |  | COc1ccc(N2CCN(c3ccc(C)c(C(F)(F)F)c3)C2=O)cc1OCCN1CCOCC1 |  |  | inactive | 
> 6310 nM | > 10000 nM | 398 nM |  | O=C1N(c2ccc(OCc3ccccn3)nc2)CCN1c1ccc(Cl)c(Cl)c1 |  |  |  | 

The remaining lines, values behind:

SMILES | Ki [1] | Ki [2] | Ki [3] | clearance [4] | Reversal (Rattus norvegicus [5]) | ID50 (Rattus norvegicus [6]) | Reversal (Rattus norvegicus [7]) | Reversal (Rattus norvegicus [8])
COc1ccc(N2CCN(c3ccc(Cl)c(Cl)c3)C2=O)cc1OCCN1CCCCC1 | 316 nM | 631 nM | 0.794 nM | 45 mL/min/kg | 75% |  |  | 
COc1ccc(N2CCN(c3cccc(F)c3)C2=O)cc1OCCN1CCOCC1 | 794 nM | > 6310 nM | 12.6 nM | > 120 mL/min/kg | 10% |  |  | 
Cc1cc2c(cc1Cl)N(C(=O)Nc1ccc(Oc3cccnc3C)nc1)CC2 [SB-242084] |  |  |  |  |  | 2 mg/kg |  | 
COc1ccc(N2CCN(c3cccc(F)c3)C2=O)cc1OCCO | 1260 nM | > 10000 nM | 1260 nM |  |  |  |  | 
COc1ccc(N2CCN(c3ccccc3Cl)C2=O)cc1OCCN1CCCCC1 | > 7940 nM | 3980 nM | 31.6 nM |  |  |  |  | 
COc1ccc(N2CCN(c3ccccc3)C2=O)cc1OCCN1CCCCC1 | 1260 nM | 2510 nM | 1.26 nM |  |  |  | inactive | 
COc1ccc(N2CCN(c3ccc(C)c(C(F)(F)F)c3)C2=O)cc1OCCN1CCCCC1 | 79.4 nM | 398 nM | 2 nM |  |  |  | inactive | 
COc1ccc(N2CCN(c3ccc(Cl)c(Cl)c3)C2=O)cc1OCCN(C)C |  | 501 nM | 1.26 nM |  |  |  | inactive | 
Cc1cc2c(cc1C(F)(F)F)N(C(=O)Nc1ccc(Oc3cccnc3C)nc1)CC2 [SB-243213] |  |  |  |  |  | 0.7 mg/kg |  | 
Cc1cc2c(cc1C(F)(F)F)N(C(=O)Nc1ccc(OCc3ccccn3)nc1)CC2 |  |  |  |  |  | 1 mg/kg |  | 
COc1ccc(-n2ccn(-c3cc(F)cc(F)c3)c2=O)cc1OCCN1CCCCC1 | > 7940 nM | > 10000 nM | 7.94 nM |  |  |  |  | 
COc1ccc(-n2ccn(-c3cccc(F)c3)c2=O)cc1OCCN1CCCCC1 | 2000 nM | > 1000 nM | 6.31 nM |  |  |  | inactive | 
